Data taken from ChEMBL document CHEMBL1136005 (J Med Chem, 2002).
pIC50: −log10 of the molar value.

Key:
[1] = biological target: Platelet-derived growth factor receptor (Homo sapiens, UniProt P09619+P16234); assay: Concentration required for 50% inhibition against autophosphorylation of Platelet-derived growth factor receptor beta in intact cells using a two site ELISA; format: cell-based
[2] = Plasma concentration was determined after 8 hr at a dose 30 mg/kg administered orally to rat-1; format: ADME, organism-based; set-up: dose 30 mg/kg, route oral; details: po
In short: (§1)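 Sprague-Dawley rats, n=2 per compound, dosed orally at 30 mg/kg. Plasma drug concentration measured 1 and 8 h after dosing.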

[3] = Plasma concentration was determined after 8 hr at a dose 30 mg/kg administered orally to rat-2; format: ADME, organism-based; set-up: dose 30 mg/kg, route oral; details: po; in short: as §1
[4] = Plasma concentration was determined after 1 hr at a dose 30 mg/kg administered orally to rat-1; format: ADME, organism-based; set-up: dose 30 mg/kg, route oral; details: po; in short: as §1
[5] = Plasma concentration was determined after 1 hr at a dose 30 mg/kg administered orally to rat-2; format: ADME, organism-based; set-up: dose 30 mg/kg, route oral; details: po; in short: as §1

SMILES | pIC50 [1] | other results
COc1cc2ncnc(N3CCN(/C(=C/[N+](=O)[O-])NCc4ccc5c(c4)OCO5)CC3)c2cc1OC | < 4.52 | –
COc1cc2ncnc(N3CCN(C(=NC#N)NCc4ccc(C(C)C)cc4)CC3)c2cc1OC | 5.86 | –
COc1cc2ncnc(N3CCN(C(=O)NCc4ccc5c(c4)OCO5)CC3)c2cc1OC | 5.73 | –
COc1cc2ncnc(N3CCN(C(=S)Nc4cccnc4)CC3)c2cc1OC | 6.39 | –
COc1ccc(CNC(=O)N2CCN(c3ncnc4cc(OC)c(OC)cc34)CC2)cc1 | 5.51 | concentration at 8 h [2]: 1400 ng/mL; concentration at 8 h [3]: 1900 ng/mL; concentration at 1 h [4]: 7300 ng/mL; concentration at 1 h [5]: 11600 ng/mL
COc1cc2ncnc(N3CCN(C(=S)NCCc4cccnc4)CC3)c2cc1OC | 4.70 | –
COc1cc2ncnc(N3CCN(C(=S)N[C@H](C)c4ccccc4)CC3)c2cc1OC | < 4.52 | –
COc1cc2ncnc(N3CCN(C(=O)NS(=O)(=O)c4ccc(Cl)cc4)CC3)c2cc1OC | < 4.52 | –
COc1cc2ncnc(N3CCN(C(=O)Nc4ccc(C(C)(C)C)cc4)CC3)c2cc1OC | 7.52 | –
COc1cc2ncnc(N3CCN(/C(S)=N\Cc4ccc(Oc5ccccc5)cc4)CC3)c2cc1OC | 6.02 | –
